The structures appear in SMILES notation. Activity calls are given as the source filed them.

Consider 23 molecules from ChEMBL document CHEMBL1151934, “Exploration and optimization of substituted triazolothiadiazines and triazolopyridazines as PDE4 inhibitors” (Bioorg Med Chem Lett, 2009).

Series [1] in a line: Metabolic stability in rat assessed as half life. In kind it is ADME, organism-based. The note with it: in vivo.
A short description of series [2]: Intrinsic clearance in rat microsomes. In kind it is ADME, Microsome.
In series [3] the target is 3',5'-cyclic-AMP phosphodiesterase 4A (Homo sapiens, UniProt P27815). As to the kind of experiment: Inhibition of human PDE4A by IMAP fluorescence polarization technology.
Sequence of 3',5'-cyclic-AMP phosphodiesterase 4A (P27815 whole entry): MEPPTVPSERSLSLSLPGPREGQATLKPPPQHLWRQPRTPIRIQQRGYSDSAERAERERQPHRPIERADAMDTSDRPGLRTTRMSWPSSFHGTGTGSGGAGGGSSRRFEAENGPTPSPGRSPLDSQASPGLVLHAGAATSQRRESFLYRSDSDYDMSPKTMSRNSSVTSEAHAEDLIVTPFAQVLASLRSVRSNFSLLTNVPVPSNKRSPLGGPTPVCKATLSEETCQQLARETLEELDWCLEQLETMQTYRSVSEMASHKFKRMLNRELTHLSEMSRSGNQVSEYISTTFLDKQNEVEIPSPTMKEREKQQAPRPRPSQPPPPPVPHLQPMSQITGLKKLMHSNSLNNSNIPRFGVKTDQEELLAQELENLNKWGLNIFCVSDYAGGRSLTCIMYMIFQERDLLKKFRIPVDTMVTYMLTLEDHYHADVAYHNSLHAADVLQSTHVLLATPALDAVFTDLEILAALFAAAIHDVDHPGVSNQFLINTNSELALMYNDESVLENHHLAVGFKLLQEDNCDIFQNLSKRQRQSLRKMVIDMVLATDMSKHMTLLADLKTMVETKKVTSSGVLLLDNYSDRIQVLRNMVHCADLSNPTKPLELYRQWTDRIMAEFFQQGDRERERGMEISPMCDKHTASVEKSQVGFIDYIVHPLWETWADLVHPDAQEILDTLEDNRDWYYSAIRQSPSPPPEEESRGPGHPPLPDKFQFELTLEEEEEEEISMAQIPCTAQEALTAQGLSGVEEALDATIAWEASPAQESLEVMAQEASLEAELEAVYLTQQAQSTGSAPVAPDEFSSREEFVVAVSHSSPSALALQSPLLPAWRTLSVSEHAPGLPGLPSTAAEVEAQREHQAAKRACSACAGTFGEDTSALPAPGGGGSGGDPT
In series [4] the target is cGMP-dependent 3',5'-cyclic phosphodiesterase (Homo sapiens) (UniProt O00408). Put plainly: Inhibition of PDE2A at 10 uM.
Series [5] deals with Beta-2 adrenergic receptor (Homo sapiens) (UniProt P07550). As to the kind of experiment: Inhibition of beta2 adrenergic receptor expressed in HEK293 cells co-transfected with PKA fragments Reg-F[1] and cat-F[2]-fused renilla luciferase assessed as effect on receptor regulated increase in cAMP accumulation at 100 uM after 30 mins by protein-fragment complementation assay. In kind it is functional, cell-based. The method, boiled down: (§1)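 Stable β2AR-HEK293 cells grown in DMEM with 10% fetal bovine serum and transiently transfected with the Rluc PCA PKA reporter. Compounds added 48 h after transfection. Medium exchanged for PBS and bioluminescence read on a luminometer immediately after treatment.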
Sequence of Beta-2 adrenergic receptor (Homo sapiens) (P07550 whole entry, looked up, the tested form may be a part): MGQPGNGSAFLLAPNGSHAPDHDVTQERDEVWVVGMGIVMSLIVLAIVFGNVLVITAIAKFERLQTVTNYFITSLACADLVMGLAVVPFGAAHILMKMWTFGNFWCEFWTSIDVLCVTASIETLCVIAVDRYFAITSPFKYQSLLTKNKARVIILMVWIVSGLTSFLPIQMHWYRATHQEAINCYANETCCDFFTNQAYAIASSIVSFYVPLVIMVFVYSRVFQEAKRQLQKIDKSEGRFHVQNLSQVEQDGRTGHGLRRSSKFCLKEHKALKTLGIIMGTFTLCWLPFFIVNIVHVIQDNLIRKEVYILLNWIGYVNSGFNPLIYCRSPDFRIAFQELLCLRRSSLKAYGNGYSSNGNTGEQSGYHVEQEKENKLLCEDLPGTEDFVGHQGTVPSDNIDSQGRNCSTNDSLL

In series [6] the target is T1, High affinity 3',5'-cyclic-AMP phosphodiesterase 7A (Homo sapiens, UniProt Q13946). As to the kind of experiment: Inhibition of PDE7A at 10 uM.
T1 sequence (Q13946 whole entry): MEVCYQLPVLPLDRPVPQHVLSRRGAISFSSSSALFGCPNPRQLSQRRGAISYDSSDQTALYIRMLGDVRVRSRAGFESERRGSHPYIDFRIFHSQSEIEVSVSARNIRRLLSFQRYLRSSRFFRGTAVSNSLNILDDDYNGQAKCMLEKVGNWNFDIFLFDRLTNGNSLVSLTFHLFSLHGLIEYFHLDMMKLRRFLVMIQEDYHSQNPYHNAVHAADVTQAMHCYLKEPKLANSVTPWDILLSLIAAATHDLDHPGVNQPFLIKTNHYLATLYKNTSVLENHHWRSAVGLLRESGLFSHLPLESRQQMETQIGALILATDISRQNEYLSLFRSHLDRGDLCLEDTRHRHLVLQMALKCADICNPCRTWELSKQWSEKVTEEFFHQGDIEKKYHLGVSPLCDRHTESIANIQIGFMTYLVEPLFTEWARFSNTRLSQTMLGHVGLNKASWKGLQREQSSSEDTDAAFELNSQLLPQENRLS
Series [7] deals with cGMP-specific 3',5'-cyclic phosphodiesterase (Homo sapiens) (UniProt O76074). Put plainly: Inhibition of PDE5A1 at 10 uM.
For series [8], the target named is Dual specificity calcium/calmodulin-dependent 3',5'-cyclic nucleotide phosphodiesterase 1A (Homo sapiens) (UniProt P54750). Put plainly: Inhibition of PDE1A at 10 uM.
Series [9] concerns the target T2, cGMP-inhibited 3',5'-cyclic phosphodiesterase 3A (Homo sapiens, UniProt Q14432). As to the kind of experiment: Inhibition of PDE3A at 10 uM.
In series [10] the target is T3, Dual specificity calcium/calmodulin-dependent 3',5'-cyclic nucleotide phosphodiesterase 1B (Homo sapiens, UniProt Q01064). Put plainly: Inhibition of PDE1B at 10 uM.
T3 sequence (Q01064 whole entry): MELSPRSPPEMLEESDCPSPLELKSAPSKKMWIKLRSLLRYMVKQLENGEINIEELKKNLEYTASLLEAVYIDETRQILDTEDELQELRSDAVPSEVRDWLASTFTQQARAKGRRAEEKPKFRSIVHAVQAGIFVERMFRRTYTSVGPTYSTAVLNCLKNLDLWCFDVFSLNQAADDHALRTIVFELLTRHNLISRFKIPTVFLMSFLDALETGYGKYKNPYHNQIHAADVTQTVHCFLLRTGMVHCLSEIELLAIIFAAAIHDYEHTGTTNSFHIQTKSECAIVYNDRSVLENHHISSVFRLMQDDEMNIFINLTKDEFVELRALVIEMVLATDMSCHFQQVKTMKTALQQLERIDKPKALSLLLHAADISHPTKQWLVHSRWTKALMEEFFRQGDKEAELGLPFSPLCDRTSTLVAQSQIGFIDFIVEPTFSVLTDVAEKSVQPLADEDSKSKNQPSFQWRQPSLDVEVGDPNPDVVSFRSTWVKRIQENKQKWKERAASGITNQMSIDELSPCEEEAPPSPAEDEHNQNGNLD
Series [11] in a line: Inhibition of PDE4A1A.
Series [12] deals with T4, Dual specificity calcium/calmodulin-dependent 3',5'-cyclic nucleotide phosphodiesterase 1C (Homo sapiens, UniProt Q14123). As to the kind of experiment: Inhibition of PDE1C at 10 uM.
T4 sequence (Q14123 whole entry, the tested form may be a part): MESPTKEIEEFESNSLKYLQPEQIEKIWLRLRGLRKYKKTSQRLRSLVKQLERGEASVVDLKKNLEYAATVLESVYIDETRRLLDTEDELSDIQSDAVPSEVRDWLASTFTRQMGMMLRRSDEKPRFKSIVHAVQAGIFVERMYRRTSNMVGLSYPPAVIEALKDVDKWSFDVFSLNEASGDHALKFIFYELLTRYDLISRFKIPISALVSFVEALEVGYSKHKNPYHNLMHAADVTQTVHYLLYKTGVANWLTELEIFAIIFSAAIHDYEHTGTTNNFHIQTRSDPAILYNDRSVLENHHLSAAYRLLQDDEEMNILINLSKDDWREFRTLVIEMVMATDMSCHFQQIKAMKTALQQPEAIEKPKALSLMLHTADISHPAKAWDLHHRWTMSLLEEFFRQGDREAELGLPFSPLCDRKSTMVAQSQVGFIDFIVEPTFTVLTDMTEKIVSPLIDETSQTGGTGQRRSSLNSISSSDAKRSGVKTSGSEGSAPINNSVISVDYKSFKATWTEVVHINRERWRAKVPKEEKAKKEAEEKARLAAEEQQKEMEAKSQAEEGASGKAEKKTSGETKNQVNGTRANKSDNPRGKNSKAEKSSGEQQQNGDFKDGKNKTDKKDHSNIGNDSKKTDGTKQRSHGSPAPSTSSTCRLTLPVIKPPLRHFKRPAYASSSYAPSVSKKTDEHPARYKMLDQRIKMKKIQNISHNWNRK
The target of series [13] is Beta-2 adrenergic receptor (Homo sapiens) (UniProt P07550). Put plainly: Inhibition of beta2 adrenergic receptor expressed in HEK293 cells co-transfected with PKA fragments Reg-F[1] and cat-F[2]-fused renilla luciferase assessed as effect on receptor regulated increase in cAMP accumulation at 10 uM after 30 mins by protein-fragment complementation assay. In kind it is functional, cell-based. Put shortly:
as §1
(Changes in cAMP serve as a functional read-out for many G protein-coupled receptors.)

The target in series [14] is T5, 3',5'-cyclic-AMP phosphodiesterase 7B (Homo sapiens, UniProt Q9NP56). As to the kind of experiment: Inhibition of PDE7B at 10 uM.
T5 sequence (Q9NP56 whole entry): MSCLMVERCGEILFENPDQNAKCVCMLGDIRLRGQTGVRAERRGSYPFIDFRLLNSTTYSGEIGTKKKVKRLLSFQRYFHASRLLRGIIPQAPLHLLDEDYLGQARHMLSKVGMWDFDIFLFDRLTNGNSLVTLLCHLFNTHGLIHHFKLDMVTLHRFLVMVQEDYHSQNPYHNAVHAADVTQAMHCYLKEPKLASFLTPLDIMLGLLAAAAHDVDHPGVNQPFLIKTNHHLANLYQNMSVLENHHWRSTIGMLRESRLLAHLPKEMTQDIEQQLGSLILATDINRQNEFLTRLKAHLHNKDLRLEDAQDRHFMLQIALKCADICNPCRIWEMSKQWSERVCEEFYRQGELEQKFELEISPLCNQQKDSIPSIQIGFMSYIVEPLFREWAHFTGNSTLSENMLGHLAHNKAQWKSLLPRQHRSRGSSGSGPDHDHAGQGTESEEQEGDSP
The nature of series [15]: Inhibition of PDE4 expressed in HEK293 cells coexpressing G-protein coupled receptor and cyclic nucleotide gated ion channel by fluorescence assay. In kind it is cell-based. Put shortly:
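PDE4-expressing reporter cells plated at 1000 cells/well in DMEM with penicillin/streptomycin and 2%, 5%, 10% or 20% fetal calf serum, 12 hr at 37 °C, 5% CO₂. Membrane potential dye 1 hr at room temperature, then compound pin-transferred from DMSO serial dilutions (final DMSO under 0.5%). Tested in duplicate.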

Series [16] has as its target cGMP-inhibited 3',5'-cyclic phosphodiesterase 3B (Homo sapiens, UniProt Q13370).
In series [17] the target is T2, cGMP-inhibited 3',5'-cyclic phosphodiesterase 3A.
Series [18] addresses cAMP and cAMP-inhibited cGMP 3',5'-cyclic phosphodiesterase 10A (Homo sapiens, UniProt Q9Y233). As to the kind of experiment: Inhibition of PDE10A1.
Series [19] deals with T1, High affinity 3',5'-cyclic-AMP phosphodiesterase 7A. As to the kind of experiment: Inhibition of PDE7A.
The target of series [20] is T5, 3',5'-cyclic-AMP phosphodiesterase 7B. Put plainly: Inhibition of PDE7B.
For series [21], the target named is T4, Dual specificity calcium/calmodulin-dependent 3',5'-cyclic nucleotide phosphodiesterase 1C. As to the kind of experiment: Inhibition of PDE1C.
The target of series [22] is T3, Dual specificity calcium/calmodulin-dependent 3',5'-cyclic nucleotide phosphodiesterase 1B.
Series [23] concerns the target Beta-2 adrenergic receptor (Homo sapiens) (UniProt P07550). As to the kind of experiment: Inhibition of beta2 adrenergic receptor expressed in HEK293 cells co-transfected with PKA fragments Reg-F[1] and cat-F[2]-fused renilla luciferase assessed as effect on receptor regulated PKA activation at 100 uM after 30 mins by protein-fragment complementation assay in presence of inverse agonist ICI-118551. In kind it is functional, cell-based. Put shortly: as §1

For series [24] the target is unchanged. Put plainly: Inhibition of beta2 adrenergic receptor expressed in HEK293 cells co-transfected with PKA fragments Reg-F[1] and cat-F[2]-fused renilla luciferase assessed as effect on receptor regulated PKA activation at 100 uM after 30 mins by protein-fragment complementation assay. In kind it is cell-based. The method, boiled down:
as §1

Series [25] has the same target. Put plainly: Inhibition of beta2 adrenergic receptor expressed in HEK293 cells co-transfected with PKA fragments Reg-F[1] and cat-F[2]-fused renilla luciferase assessed as dissociation of PKA fragments after 2 mins by real time kinetic study relative to inverse agonist ICI-118551. In kind it is functional, cell-based. Put shortly:
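Stable β2AR-HEK293 cells grown in DMEM with 10% fetal bovine serum and transiently transfected with plasmids carrying the Rluc PCA PKA reporter (FuGENE-6). Cells were treated with compounds 48 h after transfection. Immediately after treatment, the medium was exchanged for PBS and bioluminescence was read on a luminometer.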

T2 sequence (Q14432 whole entry): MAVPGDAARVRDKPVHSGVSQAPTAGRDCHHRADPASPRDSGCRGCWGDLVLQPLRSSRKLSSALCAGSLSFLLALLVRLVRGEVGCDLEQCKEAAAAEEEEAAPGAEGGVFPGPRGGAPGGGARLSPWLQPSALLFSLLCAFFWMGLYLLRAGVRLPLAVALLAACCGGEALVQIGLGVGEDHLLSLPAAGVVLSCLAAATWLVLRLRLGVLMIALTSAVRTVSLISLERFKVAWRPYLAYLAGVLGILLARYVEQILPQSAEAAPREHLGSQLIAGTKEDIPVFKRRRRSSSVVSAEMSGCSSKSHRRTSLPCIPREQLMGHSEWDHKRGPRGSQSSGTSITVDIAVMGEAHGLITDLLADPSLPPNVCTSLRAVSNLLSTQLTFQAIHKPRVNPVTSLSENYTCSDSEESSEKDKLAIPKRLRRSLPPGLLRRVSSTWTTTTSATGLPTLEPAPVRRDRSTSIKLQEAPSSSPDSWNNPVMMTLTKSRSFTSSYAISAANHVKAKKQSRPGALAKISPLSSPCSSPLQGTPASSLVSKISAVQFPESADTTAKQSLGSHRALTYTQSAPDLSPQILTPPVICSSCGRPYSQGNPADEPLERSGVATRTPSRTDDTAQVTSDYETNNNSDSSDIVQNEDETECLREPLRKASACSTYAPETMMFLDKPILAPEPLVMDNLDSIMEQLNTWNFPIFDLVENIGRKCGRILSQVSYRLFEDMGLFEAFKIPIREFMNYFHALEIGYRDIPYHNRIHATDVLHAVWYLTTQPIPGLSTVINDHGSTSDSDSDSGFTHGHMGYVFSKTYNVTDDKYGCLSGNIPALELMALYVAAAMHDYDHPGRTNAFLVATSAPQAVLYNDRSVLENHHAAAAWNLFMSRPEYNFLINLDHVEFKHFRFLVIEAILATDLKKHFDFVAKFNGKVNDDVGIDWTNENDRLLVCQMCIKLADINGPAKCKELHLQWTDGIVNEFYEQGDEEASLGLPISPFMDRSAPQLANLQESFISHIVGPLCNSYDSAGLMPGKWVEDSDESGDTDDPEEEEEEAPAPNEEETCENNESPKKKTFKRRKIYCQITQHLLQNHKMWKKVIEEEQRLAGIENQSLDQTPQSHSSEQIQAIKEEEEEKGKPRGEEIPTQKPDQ

For orientation: half-life means the time needed for the level to fall by half in the phase considered. As usually defined, the microsomal CLint is a measure of how fast metabolising enzymes remove a compound, apart from limits set by blood flow. A lower microsomal CLint goes with slow turnover. As to `COc1ccc(OC)c(-c2nnc3n2N=C(c2ccc(OC)c(OC4CCCC4)c2)CS3)c1`, the half-life in [1] is 3 min. In addition, the microsomal CLint in series [2] was above 300 µL/min/mg.
Broadly, the IC50 is the concentration needed to halve the response being measured. Regarding `COc1ccc(C2=Nn3c(nnc3-c3ccccc3OC)SC2)cc1OCC1CC1`, the IC50 in series [3] was 35 nM.
By inhibition is commonly meant the percentage by which the read-out fell short of the control. By EC50 is commonly meant the concentration needed to bring the measured effect to its halfway point. As for `COc1ccc(OC)c(-c2nnc3ccc(-c4ccc(OC)c(O[C@@H]5CCOC5)c4)nn23)c1`, the inhibition stood at 54% in [4]; 59% in series [6]; 51% in [7]; 32% in [8]; 54% in [9]; 56% in series [10]. The inhibition turned out to be 74% in series [12] and 35% in series [14]. The half-life in [1] was 3 min. Further, the inhibition entry in series [5] and in series [13] was “Active” each time. Also, the microsomal CLint in series [2] was above 300 µL/min/mg. The molecule further gave an IC50 in [11] of 0.6 nM. The molecule further gave an EC50 in series [15] of 34.2 nM.
Turning to `COc1ccc(C2=Nn3c(nnc3-c3ccccc3Cl)SC2)cc1OC1CCOC1` (stereo not given), in [3], the IC50 was 9.8 nM.
In turn, `Fc1ccccc1-c1nnc2n1N=C(c1ccc(OC(F)F)c(OCC3CC3)c1)CS2` gave an IC50 in series [3] of 53 nM.
Still for that read-out and setting: as for `COc1ccccc1-c1nnc2n1N=C(c1ccc(OC(F)F)c(OCC3CC3)c1)CS2`, the figure is 35 nM.
The same measure, in the same setting: as for `COc1ccc(C2=Nn3c(nnc3-c3ccccc3Cl)SC2)cc1OCC1CC1`, the figure is 21 nM; as for `COc1ccc(C2=Nn3c(nnc3-c3ccccc3F)SC2)cc1O[C@@H]1CCOC1`, 8.6 nM.
On to `COc1ccc(OC)c(-c2nnc3n2N=C(c2ccc(OC)c(OC)c2)CS3)c1`, for which the IC50 came to 720 nM in series [16], 1700 nM in series [17] and 823 nM in series [18] (read-out: IC50). Besides, in series [1], the half-life amounted to 3 min. The molecule also returned a microsomal CLint in [2] above 300 µL/min/mg. This molecule also came in with an EC50 in series [15] of 18.7 nM.
Regarding `COc1ccc(C2=Nn3c(nnc3-c3ccccc3Cl)SC2)cc1OC1CCCC1`, the half-inhibitory concentration (IC50) in series [3] was determined as 26 nM.
For the molecule `COc1ccc(C2CNC(=O)C2)cc1OC1CCCC1` (stereo not given) [ROLIPRAM], the IC50 result in [19], in series [20], in series [21], in series [18] and in series [22] was “Not Active” throughout. In series [23], the inhibition entry is “inactive”. Besides, in series [24], the inhibition result is “Active”.
For `COc1ccc(OC)c(-c2nnc3n2N=C(c2ccc(OC)c(OCC4CC4)c2)CS3)c1`, the half-life in series [1] stood at 3 min. The molecule further returned a microsomal CLint in [2] above 300 µL/min/mg.
For `COc1ccc(C2=Nn3c(nnc3-c3ccccc3OC)SC2)cc1OC1CCCC1`, in series [3], the midpoint of inhibition, the IC50, lay at 32 nM.
Take `FC(F)Oc1ccc(C2=Nn3c(nnc3-c3ccccc3Cl)SC2)cc1OCC1CC1`: half-maximal inhibition in series [3] (IC50) required 37 nM.
Molecule `COc1ccc(C2=Nn3c(nnc3-c3ccccc3F)SC2)cc1OC1CCOC1` (stereo not given) registered an IC50 in [3] of 11 nM.
In the case of `COc1ccc(C2=Nn3c(nnc3-c3ccccc3F)SC2)cc1OC1CCCC1`, in [3], the IC50 came out at 33 nM.
For `COc1ccc(OC)c(-c2nnc3ccc(-c4ccc(OC)c(O[C@H]5CCOC5)c4)nn23)c1`, in [1], the half-life was determined as 3 min. This molecule also came in with a microsomal CLint in [2] above 300 µL/min/mg.
The molecule `COc1ccc(C2=Nn3c(nnc3-c3ccccc3Cl)SC2)cc1O[C@@H]1CCOC1` came in with an IC50 in [3] of 3.8 nM.
As to `COc1ccc(OC)c(-c2nnc3n2N=C(c2ccc(OC)c(O[C@@H]4CCOC4)c2)CS3)c1`, the inhibition in [4] worked out at 68%; in [25], 25%; in [6], 48%; in [7], 58%; in series [8], 36%; in series [9], 56%. Also, the inhibition in [10] came out at 52%; in series [12] it was 49%; in series [14], 43%. The half-life in series [1] was 3 min. The inhibition entry in [5] and in series [13] was “Active” throughout. Besides, the intrinsic metabolic clearance (microsomal CLint) in series [2] is above 300 µL/min/mg. The same molecule gave an EC50 in series [15] of 2.3 nM.
For `COc1ccc(OC)c(-c2nnc3n2N=C(c2ccc(OC)c(OC4CCOC4)c2)CS3)c1` (racemic), in series [1], the half-life came to 3 min. Further, in [2], the microsomal CLint was above 300 µL/min/mg.
As to `COc1ccc(OC)c(-c2nnc3n2N=C(c2ccc(OC(F)F)c(OCC4CC4)c2)CS3)c1`, in [1], the half-life came to 3 min. In series [2], this molecule registered a microsomal CLint above 300 µL/min/mg.
For the molecule `COc1ccc(C2=Nn3c(nnc3-c3ccccc3OC)SC2)cc1O[C@@H]1CCOC1`, in [3], the IC50 worked out at 11 nM.
In the case of `COc1ccc(C2=Nn3c(nnc3-c3ccccc3OC)SC2)cc1OC1CCOC1` (stereo not given), the IC50 in [3] amounted to 20 nM.
